Experimental data reported in ChEMBL document CHEMBL1125311, “Inhibition of human leukocyte elastase. 4. Selection of a substituted cephalosporin (L-658,758) as a topical aerosol” (J Med Chem, 1992).
Each block holds one compound with its values, some of them ahead of it.

Experiments:
Cricetinae gen. sp. [1] = test: Compound was evaluated in vivo for inhibition of HLE-induced hemorrhage in hamster lung at 100 microg 90 min after administration; type: functional, Cricetulus griseus
Cricetinae gen. sp. [2] = test: Compound was evaluated in vivo for inhibition of HLE-induced hemorrhage in hamster lung at 100 microg 30 min after administration; type: functional, Cricetulus griseus
Outline: (§1)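 Hamster, intratracheal dosing of compound (per animal) 30 min before IT instillation of 50 μg HLE (50 units in Experimental); hemorrhage read 3 h later: lungs lavaged with saline, hemoglobin in lavage measured at 414 nm. Percent inhibition from drug-treated vs vehicle-treated hemorrhage; three animals per dose and time. Titration at 100, 30, 10, 3 μg/animal gives ED50.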

[3] = target: T1, Neutrophil elastase (Homo sapiens) (UniProt P08246)
T1 sequence (whole entry): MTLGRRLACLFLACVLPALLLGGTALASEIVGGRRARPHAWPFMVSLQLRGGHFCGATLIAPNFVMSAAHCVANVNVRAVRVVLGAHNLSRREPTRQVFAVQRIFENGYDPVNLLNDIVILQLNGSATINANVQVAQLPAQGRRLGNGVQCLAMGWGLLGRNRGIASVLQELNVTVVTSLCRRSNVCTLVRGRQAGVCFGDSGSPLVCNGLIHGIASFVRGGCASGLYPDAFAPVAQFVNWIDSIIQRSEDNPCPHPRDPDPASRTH

Cricetinae gen. sp. [4] = test: Compound was evaluated in vivo for inhibition of HLE-induced hemorrhage in hamster lung at 200 microg 4 hr after administration prior to HLE; type: functional, Cricetulus griseus
Outline: (§2)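 Hamster duration protocol: 200 μg/animal given intratracheally 60, 120, 180 or 240 min before IT HLE instillation; hemorrhage scored after 3 h as hemoglobin (414 nm) in saline lung lavage, relative to vehicle-treated animals; three animals per point. T50 taken as time at which 50% inhibition is still obtained.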

Cricetinae gen. sp. [5] = test: Compound was evaluated in vivo for inhibition of HLE-induced hemorrhage in hamster lung at 30 ug 30 min after administration prior to HLE; type: functional, Cricetulus griseus; outline: as §1
Cricetinae gen. sp. [6] = test: Compound was evaluated in vivo for inhibition of HLE-induced hemorrhage in hamster lung at 200 microg 3h after administration prior to HLE; type: functional, Cricetulus griseus; outline: as §2
Neutrophil elastase [7] = target: T2, Neutrophil elastase (Homo sapiens, UniProt P08246); test: Inhibitory activity against Human Leukocyte Elastase
T2 sequence (P08246 whole entry): T1 sequence (whole entry)

Cricetinae gen. sp. [8] = test: Compound was evaluated in vivo for inhibition of HLE-induced hemorrhage in hamster lung at 10 ug 30 min after administration prior to HLE; type: functional, Cricetulus griseus; outline: as §1
Cricetinae gen. sp. [9] = test: Inhibitory activity against Human Leukocyte Elastase by Lung Hemorrhage assay ( at 200 ug/animal); type: functional, Cricetulus griseus; outline: as §2
Cricetinae gen. sp. [10] = test: Compound was evaluated in vivo for inhibition of HLE-induced hemorrhage in hamster lung at 200 microg 1 hr after administration prior to HLE; type: functional, Cricetulus griseus; outline: as §2
Cricetinae gen. sp. [11] = test: Inhibitory activity against Human Leukocyte Elastase by Lung Hemorrhage assay (at 30 min); type: functional, Cricetulus griseus
Outline: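 Hamster, intratracheal: test compound 100 μg/animal given 30 min before IT instillation of HLE (50 μg; text also says 50 units). Hemorrhage read 3 h after HLE: lungs lavaged with saline, hemoglobin measured at 414 nm. Percent inhibition from hemorrhage in drug-treated vs vehicle-treated animals; mean of three animals per dose and time.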

[12] = Half-life value of the compound.; type: ADME
Outline: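 Chemical stability: compound dissolved at 1 mg/mL in 0.5 M MOPS, pH 8.0, held at 25 °C in capped vial; aliquots quenched in 2% aqueous TFA and analysed by reverse-phase HPLC over one to two half-lives. Peak areas fit to first-order decay F(t)=A/2^(t/t1/2) to give t1/2.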

Cricetinae gen. sp. [13] = test: Compound was evaluated in vivo for inhibition of HLE-induced hemorrhage in hamster lung at 100 microg 30 min after administration prior to HLE; type: functional, Cricetulus griseus; outline: as §1
Cricetinae gen. sp. [14] = test: Inhibitory activity against Human Leukocyte Elastase by Lung Hemorrhage assay (Effective dose at 15 microg); type: functional, Cricetulus griseus
Cricetinae gen. sp. [15] = test: Compound was evaluated in vivo for inhibition of HLE-induced hemorrhage in hamster lung at 200 microg 2 hr after administration prior to HLE; type: functional, Cricetulus griseus; outline: as §2
Cricetinae gen. sp. [16] = test: Compound was evaluated in vivo for inhibition of HLE-induced hemorrhage in hamster lung at 100 microg, 30 min after administration; type: functional, Cricetulus griseus; outline: as §1
Cricetinae gen. sp. [17] = test: Compound was evaluated in vivo for inhibition of HLE-induced hemorrhage in hamster lung at 200 microg, 2 hr after administration prior to HLE; type: functional, Cricetulus griseus; outline: as §2
Cricetinae gen. sp. [18] = test: Compound was evaluated in vivo for inhibition of HLE-induced hemorrhage in hamster lung at 200 microg, 1 hr after administration prior to HLE; type: functional, Cricetulus griseus; outline: as §2
Cricetinae gen. sp. [19] = test: Compound was evaluated in vivo for inhibition of HLE-induced hemorrhage in hamster lung at 100 microg, 30 min after administration prior to HLE; type: functional, Cricetulus griseus; outline: as §1
Cricetinae gen. sp. [20] = test: Compound was evaluated in vivo for inhibition of HLE-induced hemorrhage in hamster lung at 200 microg, 4 hr after administration prior to HLE; type: functional, Cricetulus griseus; outline: as §2
Cricetinae gen. sp. [21] = test: Compound was evaluated in vivo for inhibition of HLE-induced hemorrhage in hamster lung at 3 microg, 30 min after administration prior to HLE; type: functional, Cricetulus griseus; outline: as §1
Cricetinae gen. sp. [22] = test: Compound was evaluated in vivo for inhibition of HLE-induced hemorrhage in hamster lung at 10 microg, 30 min after administration prior to HLE; type: functional, Cricetulus griseus; outline: as §1
Cricetinae gen. sp. [23] = test: Compound was evaluated in vivo for inhibition of HLE-induced hemorrhage in hamster lung at 200 microg, 3h after administration prior to HLE; type: functional, Cricetulus griseus; outline: as §2
Cricetinae gen. sp. [24] = test: Compound was evaluated in vivo for inhibition of HLE-induced hemorrhage in hamster lung at 30 microg, 30 min after administration prior to HLE
Neutrophil elastase [25] = target: T2, Neutrophil elastase; test: In vitro inhibitory activity against human leukocyte elastase
Cricetinae gen. sp. [26] = test: Compound was evaluated in vivo for inhibition of HLE-induced hemorrhage in hamster lung at 30microg, 30 min after administration prior to HLE; type: functional, Cricetulus griseus; outline: as §1
Cricetinae gen. sp. [27] = test: Compound was evaluated in vivo for inhibition of HLE-induced hemorrhage in hamster lung at 10microg, 30 min after administration prior to HLE; type: functional, Cricetulus griseus; outline: as §1
Cricetinae gen. sp. [28] = test: Compound was evaluated in vivo for inhibition of HLE-induced hemorrhage in hamster lung at 400 microg, 5 min after administration; type: functional, Cricetulus griseus
Cricetinae gen. sp. [29] = test: Compound was evaluated in vivo for inhibition of HLE-induced hemorrhage in hamster lung at 30 microg, 30 min after administration prior to HLE; type: functional, Cricetulus griseus; outline: as §1

Structure (SMILES): CO[C@H]1C(=O)N2C(C(=O)OC(C)(C)C)=C(CSc3nc(=O)c(=O)[nH]n3C)CS(=O)(=O)[C@H]12
Inhibition (Cricetinae gen. sp. [1]): 18%
Inhibition (Cricetinae gen. sp. [2]): 90%
k obs / 1 [3]: 8600 M⁻¹ s⁻¹

Structure (SMILES): CO[C@H]1C(=O)N2C(C(=O)N3CCCC3)=C(CSc3nc(=O)c(=O)[nH]n3C)CS(=O)(=O)[C@H]12
Inhibition (Cricetinae gen. sp. [4]): 50%
Inhibition (Cricetinae gen. sp. [5]): 60%
Inhibition (Cricetinae gen. sp. [6]): 64%
IC50 (Neutrophil elastase [7]): 2 µM
Inhibition (Cricetinae gen. sp. [8]): 30%
T50 (Cricetinae gen. sp. [9]): 240 min
Inhibition (Cricetinae gen. sp. [10]): 88%
ED50 (Cricetinae gen. sp. [11]): 20 µg
half-life [12]: 20 h
Inhibition (Cricetinae gen. sp. [13]): 95%
ED50 (Cricetinae gen. sp. [14]): 30 µg
k obs / 1 [3]: 13400 M⁻¹ s⁻¹
Inhibition (Cricetinae gen. sp. [15]): 87%

Structure (SMILES): CO[C@H]1C(=O)N2C(C(=O)N3CCOCC3)=C(COC(C)=O)CS(=O)(=O)[C@H]12
Inhibition (Cricetinae gen. sp. [16]): -21%
half-life [12]: 13 h
k obs / 1 [3]: 35200 M⁻¹ s⁻¹

Structure (SMILES): CC[C@H]1C(=O)N2C(C(=O)OCc3ccc(C(=O)O)cc3)=C(COC(C)=O)CS(=O)(=O)[C@H]12
Inhibition (Cricetinae gen. sp. [2]): -32%
half-life [12]: 40 h
k obs / 1 [3]: 5700 M⁻¹ s⁻¹

Structure (SMILES): CO[C@H]1C(=O)N2C(C(=O)N(C)CC(=O)O)=C(CSc3ccccn3)CS(=O)(=O)[C@H]12
Inhibition (Cricetinae gen. sp. [27]): 35%
Inhibition (Cricetinae gen. sp. [19]): 76%
Ki (Neutrophil elastase [25]): 43 µM
Inhibition (Cricetinae gen. sp. [26]): 46%

Structure (SMILES): CO[C@H]1C(=O)N2C(C(=O)OC(C)(C)C)=C(COC(=O)CCC(=O)O)CS(=O)(=O)[C@H]12
Inhibition (Cricetinae gen. sp. [28]): 98%

Structure (SMILES): CO[C@H]1C(=O)N2C(C(=O)N(C)Cc3ccccc3)=C(COC(=O)c3ccc(C(=O)O)cc3)CS(=O)(=O)[C@H]12
k obs / 1 [3]: 10000 M⁻¹ s⁻¹

Structure (SMILES): CO[C@H]1C(=O)N2C(C(=O)N3CCCC3)=C(COC(C)=O)CS(=O)(=O)[C@H]12
half-life [12]: 16 h
k obs / 1 [3]: 27000 M⁻¹ s⁻¹

Structure (SMILES): CO[C@H]1C(=O)N2C(C(=O)N(C)CC(=O)O)=C(CSc3nnnn3C)CS(=O)(=O)[C@H]12
k obs / 1 [3]: 600 M⁻¹ s⁻¹

Second part, led by results:

k obs / 1 [3]: 500 M⁻¹ s⁻¹
Structure (SMILES): CO[C@H]1C(=O)N2C(C(=O)N(C)[C@@H](C)C(=O)O)=C(COC(C)=O)CS(=O)(=O)[C@H]12
Inhibition (Cricetinae gen. sp. [17]): 81%
Inhibition (Cricetinae gen. sp. [18]): 94%
Inhibition (Cricetinae gen. sp. [19]): 96%
Inhibition (Cricetinae gen. sp. [20]): 21%
Inhibition (Cricetinae gen. sp. [21]): 50%
Inhibition (Cricetinae gen. sp. [22]): 78%
Inhibition (Cricetinae gen. sp. [23]): 47%
Inhibition (Cricetinae gen. sp. [24]): 89%

Ki (Neutrophil elastase [25]): 6.1 µM
Structure (SMILES): CO[C@H]1C(=O)N2C(C(=O)N(CC(=O)O)Cc3ccccc3)=C(COC(C)=O)CS(=O)(=O)[C@H]12
Inhibition (Cricetinae gen. sp. [19]): 42%
Inhibition (Cricetinae gen. sp. [26]): 30%

k obs / 1 [3]: 900 M⁻¹ s⁻¹
Structure (SMILES): CO[C@H]1C(=O)N2C(C(=O)N(C)[C@H](C)C(=O)O)=C(COC(C)=O)CS(=O)(=O)[C@H]12
Inhibition (Cricetinae gen. sp. [29]): 90%
Inhibition (Cricetinae gen. sp. [19]): 97%
Inhibition (Cricetinae gen. sp. [22]): 29%

Ki (Neutrophil elastase [25]): 3.4 µM
half-life [12]: < 5 h
Structure (SMILES): CO[C@H]1C(=O)N2C(C(=O)N3CCC[C@@H]3C(=O)O)=C(COC(C)=O)CS(=O)(=O)[C@H]12

half-life [12]: 8 h
k obs / 1 [3]: 1400 M⁻¹ s⁻¹
Structure (SMILES): CO[C@H]1C(=O)N2C(C(=O)N(C)CC(=O)O)=C(COC(C)=O)C(C)S(=O)(=O)[C@H]12 (stereo not given in full)

k obs / 1 [3]: 700 M⁻¹ s⁻¹
Structure (SMILES): CO[C@H]1C(=O)N2C(C(=O)N(C)CC(=O)N(C)CCC(=O)O)=C(COC(C)=O)CS(=O)(=O)[C@H]12
Inhibition (Cricetinae gen. sp. [27]): 35%
Inhibition (Cricetinae gen. sp. [19]): 86%
Inhibition (Cricetinae gen. sp. [26]): 77%
